This assay addresses T1, KDM4A S288G mutant (Homo sapiens, UniProt O75164, S288G).
T1 sequence (O75164 1-1064 S288G): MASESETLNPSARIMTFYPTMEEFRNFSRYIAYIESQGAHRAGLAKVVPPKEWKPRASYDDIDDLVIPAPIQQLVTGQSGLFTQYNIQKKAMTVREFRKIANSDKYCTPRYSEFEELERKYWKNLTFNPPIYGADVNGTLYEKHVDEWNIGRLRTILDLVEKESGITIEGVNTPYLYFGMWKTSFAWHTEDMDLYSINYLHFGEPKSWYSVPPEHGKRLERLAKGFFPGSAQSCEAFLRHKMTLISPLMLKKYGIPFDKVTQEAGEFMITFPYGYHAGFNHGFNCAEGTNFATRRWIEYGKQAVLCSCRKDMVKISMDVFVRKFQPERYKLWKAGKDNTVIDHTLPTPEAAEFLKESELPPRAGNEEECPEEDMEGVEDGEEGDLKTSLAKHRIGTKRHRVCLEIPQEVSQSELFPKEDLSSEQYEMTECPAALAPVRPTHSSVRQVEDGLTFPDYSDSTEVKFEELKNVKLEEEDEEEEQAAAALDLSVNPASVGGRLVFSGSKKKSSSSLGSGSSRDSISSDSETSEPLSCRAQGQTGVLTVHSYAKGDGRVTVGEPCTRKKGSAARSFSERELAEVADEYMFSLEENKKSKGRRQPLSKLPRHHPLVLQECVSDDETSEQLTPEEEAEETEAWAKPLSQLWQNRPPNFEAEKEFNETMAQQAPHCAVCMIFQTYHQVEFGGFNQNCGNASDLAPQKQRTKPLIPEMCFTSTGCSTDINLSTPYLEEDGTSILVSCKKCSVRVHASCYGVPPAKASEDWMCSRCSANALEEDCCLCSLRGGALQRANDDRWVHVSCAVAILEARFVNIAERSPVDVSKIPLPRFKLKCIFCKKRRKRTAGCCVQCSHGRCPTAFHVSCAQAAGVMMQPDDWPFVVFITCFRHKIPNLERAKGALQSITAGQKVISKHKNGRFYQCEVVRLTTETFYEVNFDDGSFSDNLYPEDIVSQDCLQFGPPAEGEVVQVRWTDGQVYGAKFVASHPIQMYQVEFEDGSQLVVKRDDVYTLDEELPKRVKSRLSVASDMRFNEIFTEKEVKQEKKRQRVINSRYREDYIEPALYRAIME
Kind of assay: MALDI demethylase assay, H3K9me3 substrate peptide, S288G mutant. Type of assay: biochemical. The essentials:
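KDM4A mutant demethylation of H3K9me3 peptide, read by MALDI-MS and expressed as % inhibition of demethylase activity, with wild type and the four active-site mutants run under the same conditions. The 2KG cofactor was cut from the 1 mM of the initial activity assay to 50 μM, about 3–4-fold above the enzymes' 2KG KM. KM came from an FDH/NAD+-coupled NADH fluorescence assay.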

Where [1] appears, read: scaffold test under the optimized assay conditions (50 μM 2KG), Figure S7.

With `O=C(O)c1ccc(O)c2ncccc12` [IOX1, 5-carboxy-8-hydroxyquinone], under setting [1], the “inhibition of demethylase activity” value is given as “inhibited”.
`O=C(O)CNC(=O)C(=O)O` [compound 2, N-oxalylglycine]: the “inhibition of demethylase activity” value by setting is: (100 μM compound, 50 μM 2KG, MALDI-MS) “significantly inhibited”; under setting [1], “inhibited”.
